Test results taken from ChEMBL document CHEMBL3259795, “Cephalochromin induces G0/G1 cell cycle arrest and apoptosis in A549 human non-small-cell lung cancer cells by inflicting mitochondrial disruption” (J Nat Prod, 2014).
Active and inactive are the calls of the source. The calls are words filed in the database; no cut-off is given here.

Key:
[1] = test system: A549; experiment: Cell cycle arrest in human A549 cells assessed as accumulation at G0/G1 phase at 10 uM after 24 hrs using propidium iodide staining by flow cytometry analysis (reference value: 51 +/- 1.1%); type: functional
[2] = test system: A549; experiment: Induction of apoptosis in human A549 cells assessed as loss of mitochondrial membrane potential at 50 uM after 12 to 24 hrs by flow cytometry analysis; type: functional, cell-based
In short: (§1)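 A549 cells treated 12 and 24 h, stained with rhodamine 123 for 30 min at 37 °C; mean fluorescence by FACScan flow cytometry; CCCP (50 μM) used as depolarising control; mean ± SEM of three independent determinations.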

[3] = test system: A549; experiment: Induction of apoptosis in human A549 cells assessed as induction of ROS production at 10 uM after 12 hrs using DCF-DA staining by flow cytometry analysis relative to control; type: functional
In short: (§2)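 Intracellular ROS in A549 cells after 12 h at 1, 3, 10, 30 μM, with 5 mM H2O2 as reference, measured by flow cytometry with DCF-DA probe; fold fluorescence over vehicle control; mean ± SEM, three independent determinations.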

[4] = test system: Caco-2; experiment: Cytotoxicity against human Caco2 cells after 48 hrs by SRB assay; conditions: Caco-2, 48 h
[5] = test system: A549; experiment: Induction of apoptosis in human A549 cells assessed as hypodiploid DNA content at 10 to 20 uM after 48 hrs by flow cytometry analysis in presence of Z-VAD-fmk; type: functional, cell-based
In short: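 Cells preincubated 2 h with or without 50 μM Z-VAD-fmk, then exposed to indicated concentrations for 48 h; hypodiploid DNA content read by flow cytometry; mean ± SEM of three independent determinations.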

[6] = test system: A549; experiment: Cell cycle arrest in human A549 cells assessed as accumulation at S phase at 10 uM after 36 hrs using propidium iodide staining by flow cytometry analysis (reference value: 9.6 +/- 0.9%); type: functional
[7] = test system: A549; experiment: Induction of apoptosis in human A549 cells assessed as DNA level at 3 to 30 uM using propidium iodide staining by flow cytometry analysis; type: functional, cell-based; conditions: TDE = time-dependent effect
In short: (§3)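 A549 cells treated at 3, 10 or 30 μM for 24, 36 or 48 h, fixed, stained with propidium iodide; hypodiploid apoptotic fraction counted by FACScan flow cytometry; mean ± SEM of three determinations versus vehicle control.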

[8] = test system: A549; experiment: Cell cycle arrest in human A549 cells assessed as accumulation at G2/M phase at 10 uM after 24 hrs using propidium iodide staining by flow cytometry analysis (reference value: 35.2 +/- 2.3%); type: functional
[9] = test system: A549; experiment: Induction of apoptosis in human A549 cells assessed as loss of mitochondrial membrane potential at 10 to 30 uM after 12 to 24 hrs by flow cytometry analysis; type: functional, cell-based; in short: as §1
[10] = test system: A549; experiment: Cell cycle arrest in human A549 cells assessed as accumulation at S phase at 10 uM after 48 hrs using propidium iodide staining by flow cytometry analysis (reference value: 9.5 +/- 0.7%); type: functional
[11] = test system: A549; experiment: Cell cycle arrest in human A549 cells assessed as accumulation at sub-G1 phase at 10 uM after 24 hrs using propidium iodide staining by flow cytometry analysis (reference value: 2 +/- 0.3%); type: functional
[12] = test system: A549; experiment: Induction of apoptosis in human A549 cells assessed as induction of ROS production at 1 uM after 12 hrs using DCF-DA staining by flow cytometry analysis relative to control; type: functional; in short: as §2
[13] = test system: A549; experiment: Cell cycle arrest in human A549 cells assessed as accumulation at S phase at 10 uM after 24 hrs using propidium iodide staining by flow cytometry analysis (reference value: 12 +/- 1.4%); type: functional
[14] = test system: A549; experiment: Induction of apoptosis in human A549 cells assessed as reduction of Bad proteins expression at 10 uM after 6 to 36 hrs by Western blot analysis; type: functional, cell-based
In short: (§4)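 A549 cells given 10 μM for 6, 12, 24, 36 h; lysates blotted (40 μg protein, SDS-PAGE, PVDF) for caspase-3/-8/-9, PARP, survivin, Bad, Bcl-xL; ECL detection; survivin bands quantified densitometrically; three independent experiments.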

[15] = Cytotoxicity against human Hep3B cells after 48 hrs by SRB assay
[16] = Cytotoxicity against human HuH7 cells after 48 hrs by SRB assay; conditions: Huh-7, 48 h
[17] = test system: A549; experiment: Induction of apoptosis in human A549 cells assessed as reduction of Bcl-xL expression at 10 uM after 6 to 36 hrs by Western blot analysis; type: functional, cell-based; in short: as §4
[18] = test system: A549; experiment: Cell cycle arrest in human A549 cells assessed as accumulation at G0/G1 phase at 10 uM after 36 hrs using propidium iodide staining by flow cytometry analysis (reference value: 53.1 +/- 1.2%); type: functional
[19] = test system: SW1353; experiment: Cytotoxicity against human SW1353 cells after 48 hrs by SRB assay; conditions: SW1353, 48 h
[20] = test system: A549; experiment: Induction of apoptosis in human A549 cells assessed as reduction of survivin expression at 10 uM by Western blot analysis; type: functional, cell-based; conditions: TDE = time-dependent effect; in short: as §4
[21] = Cytotoxicity against human HT1080 cells after 48 hrs by SRB assay; conditions: HT-1080, 48 h
[22] = test system: A549; experiment: Cell cycle arrest in human A549 cells assessed as accumulation at G0/G1 phase at 10 uM after 48 hrs using propidium iodide staining by flow cytometry analysis (reference value: 57.3 +/- 0.9%); type: functional
[23] = test system: A549; experiment: Induction of apoptosis in human A549 cells assessed as induction of ROS production at 10 uM using DCF-DA staining by flow cytometry analysis relative to control; type: functional, cell-based; conditions: TDE = time-dependent effect
In short: (§5)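 Cells pretreated 1 h with or without 1 mM Tiron, then 10 μM for 1, 3 or 5 h; intracellular ROS read by DCF-DA flow cytometry; mean ± SEM of three independent determinations versus vehicle.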

[24] = test system: A549; experiment: Induction of apoptosis in human A549 cells assessed as induction of ROS production at 10 uM after 5 hrs using DCF-DA staining by flow cytometry analysis in presence of Tiron; type: functional, cell-based; in short: as §5
[25] = test system: A549; experiment: Induction of apoptosis in human A549 cells assessed as proteolytic cleavage of inactive procaspase-8, 9, and 3 into active caspase-8, 9, and 3 at 10 uM by Western blot analysis; type: functional, cell-based; conditions: TDE = time-dependent effect; in short: as §4
[26] = test system: A549; experiment: Induction of apoptosis in human A549 cells assessed as downregulation of cyclin D1, cyclin E, Cdk 2, and Cdk 4 protein levels after 24 hrs by Western blot analysis; type: functional, cell-based
In short: (§6)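 A549 lysates after 10 μM for 6, 12, 24, 36 h, or 1, 3, 10 μM for 24 h; 40 μg protein on 8–12% SDS gels, PVDF transfer, primary antibodies 1 h at room temperature, ECL detection; three independent experiments.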

[27] = test system: A549; experiment: Cell cycle arrest in human A549 cells assessed as accumulation at G2/M phase at 10 uM after 36 hrs using propidium iodide staining by flow cytometry analysis (reference value: 35.8 +/- 1.8%); type: functional
[28] = test system: A549; experiment: Cytotoxicity against human A549 cells after 48 hrs by MTT assay; type: functional, cell-based
In short: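 Viability of A549 cells measured by mitochondrial MTT reduction after 24 and 48 h incubation with indicated concentrations; IC50 at 48 h; mean ± SEM of three determinations, each in triplicate.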

[29] = test system: A549; experiment: Induction of apoptosis in human A549 cells assessed as induction of ROS production at 5 mM after 12 hrs using DCF-DA staining by flow cytometry analysis relative to control; type: functional; in short: as §2
[30] = test system: A549; experiment: Cell cycle arrest in human A549 cells assessed as accumulation at sub-G1 phase at 10 uM after 48 hrs using propidium iodide staining by flow cytometry analysis (reference value: 1.5 +/- 0.1%); type: functional
[31] = test system: A549; experiment: Induction of apoptosis in human A549 cells assessed as induction of cleaved PARP protein expression at 10 uM after 26 to 36 hrs by Western blot analysis; type: functional, cell-based; conditions: in the assay text read “24 to 36 hrs” for “26 to 36 hrs”; in short: as §4
[32] = test system: A549; experiment: Induction of apoptosis in human A549 cells assessed as DNA level after 24 to 48 hrs using propidium iodide staining by flow cytometry analysis; type: functional, cell-based; in short: as §3
[33] = test system: A549; experiment: Induction of apoptosis in human A549 cells assessed as induction of ROS production at 30 uM after 12 hrs using DCF-DA staining by flow cytometry analysis relative to control; type: functional; in short: as §2
[34] = test system: A549; experiment: Cytotoxicity against human A549 cells after 48 hrs by SRB assay; type: functional, cell-based
In short: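 A549 cells exposed to a range of concentrations for 48 h, fixed and stained with sulforhodamine B to measure cell number; IC50 from three independent determinations, mean ± SEM.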

[35] = test system: A549; experiment: Induction of apoptosis in human A549 cells assessed as induction of ROS production after 12 hrs using DCF-DA staining by flow cytometry analysis; type: functional, cell-based; in short: as §2
[36] = test system: A549; experiment: Cell cycle arrest in human A549 cells assessed as accumulation at G2/M phase at 10 uM after 48 hrs using propidium iodide staining by flow cytometry analysis (reference value: 31.9 +/- 1.4%); type: functional
[37] = test system: A549; experiment: Induction of apoptosis in human A549 cells assessed as increase in expression of LC3-II at 10 uM by Western blot analysis; type: functional, cell-based; conditions: TDE = time-dependent effect
In short: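 A549 cells with or without 10 μM for 6, 12, 24, 36 h; LC3 detected by Western blot with ECL; LC3 II band quantified by image analysis; three independent experiments.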

[38] = test system: A549; experiment: Induction of apoptosis in human A549 cells assessed as downregulation of cyclin D1, cyclin E, Cdk 2, and Cdk 4 protein levels at 10 uM after 6 to 36 hrs by Western blot analysis; type: functional, cell-based; in short: as §6
[39] = test system: A549; experiment: Induction of apoptosis in human A549 cells assessed as induction of ROS production at 3 uM after 12 hrs using DCF-DA staining by flow cytometry analysis relative to control; type: functional; in short: as §2
[40] = test system: A549; experiment: Cell cycle arrest in human A549 cells assessed as accumulation at sub-G1 phase at 10 uM after 36 hrs using propidium iodide staining by flow cytometry analysis (reference value: 1.7 +/- 0.4%); type: functional

In the case of `CC1CC(=O)c2c(cc3c(-c4c(O)cc(O)c5c(O)c6c(cc45)OC(C)CC6=O)c(O)cc(O)c3c2O)O1` (configuration not stated) [CEPHALOCHROMIN], the Activity [1] is reported as 59.6%, the Activity [2] is reported as “Active” and the “fold change (FC)” value [3] is reported as 2.87. For the same compound, the IC50 [4] was 12.4 µM, the Activity [5] was “inactive” and the Activity [6] was 4.2%. The Activity [7] was “tde”, the Activity [8] was 32.7% and the Activity [9] was “Active”. For the same compound, the Activity [10] was 4.4%, the Activity [11] was 3.8% and the “fold change (FC)” value [12] was 1.24. The Activity [13] was 3.9%, the Activity [14] was “inactive” and the IC50 [15] was 14.3 µM. The IC50 [16] was 4.64 µM, the Activity [17] was “Active” and the Activity [18] was 53.7%. For the same compound, the IC50 [19] was 3.54 µM, the Activity [20] was “tde” and the IC50 [21] was 4.98 µM. For the same compound, the Activity [22] was 52.1%, the Activity [23] was “tde” and the Activity [24] was “inactive”. For the same compound, the Activity [25] was “tde”, the Activity [26] was “Dose-dependent effect” and the Activity [27] was 32.3%. For the same compound, the Activity [28] was “Dose-dependent effect”, the IC50 ([28]; A549, 48 h) was 5.22 µM and the “fold change (FC)” value [29] was 7.2. The Activity [30] was 15.5%, the Activity [31] was “Active” and the Activity [32] was “Dose-dependent effect”. For the same compound, the “fold change (FC)” value [33] was 4.65, the Activity [34] was “Dose-dependent effect” and the IC50 ([34]; A549, 48 h) was 2.72 µM. For the same compound, the Activity [35] was “Dose-dependent effect”, the Activity [36] was 27.9% and the Activity [37] was “tde”. For the same compound, the Activity [38] was “Active”, the “fold change (FC)” value [39] was 1.89 and the Activity [40] was 9.8%.
